How the values were obtained:
[1] = target: MAP kinase-activated protein kinase 2 (Homo sapiens, UniProt P49137); test: Inhibition of MAPKAPK2 at 30 uM by microfluidic mobility shift assay
Method in brief: (§1)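 Single-concentration screen, singlicate, 30 uM final (diluted from 1 mM DMSO solutions), fluorescently tagged peptide substrate appropriate to each kinase, ATP at apparent Km for each protein. Phosphorylated and unphosphorylated peptides separated electrophoretically; conversion is the phosphorylated peak area over the sum of both peaks. No-inhibitor and no-ATP controls; H89 reference on each plate.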

[2] = target: Ribosomal protein S6 kinase alpha-1 (Homo sapiens) (UniProt Q15418); test: Inhibition of RSK1 at 30 uM by microfluidic mobility shift assay; method in brief: as §1
[3] = target: T1, MAP kinase-activated protein kinase 5 (Homo sapiens) (UniProt Q8IW41); test: Inhibition of PRAK1 at 30 uM by microfluidic mobility shift assay; method in brief: as §1
T1 sequence (whole entry): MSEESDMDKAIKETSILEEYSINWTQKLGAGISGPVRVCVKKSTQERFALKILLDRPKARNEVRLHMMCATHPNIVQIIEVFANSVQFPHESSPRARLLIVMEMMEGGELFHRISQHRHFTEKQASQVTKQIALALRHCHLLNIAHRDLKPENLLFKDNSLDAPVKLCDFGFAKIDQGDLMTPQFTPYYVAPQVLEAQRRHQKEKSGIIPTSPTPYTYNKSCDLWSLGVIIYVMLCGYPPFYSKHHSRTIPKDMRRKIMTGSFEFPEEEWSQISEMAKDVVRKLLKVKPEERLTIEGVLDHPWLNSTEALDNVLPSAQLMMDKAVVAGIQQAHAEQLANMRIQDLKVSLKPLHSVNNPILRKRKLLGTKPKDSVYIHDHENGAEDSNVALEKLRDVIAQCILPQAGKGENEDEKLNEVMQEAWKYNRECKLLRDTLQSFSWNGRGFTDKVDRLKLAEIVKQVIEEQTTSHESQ

[4] = target: Mitogen-activated protein kinase 3 (Homo sapiens) (UniProt P27361); test: Inhibition of ERK1 at 30 uM by microfluidic mobility shift assay; method in brief: as §1
[5] = target: T2, Serine/threonine-protein kinase D2 (Homo sapiens) (UniProt Q9BZL6); test: Inhibition of PKD2 at 30 uM by microfluidic mobility shift assay; method in brief: as §1
T2 sequence (whole entry): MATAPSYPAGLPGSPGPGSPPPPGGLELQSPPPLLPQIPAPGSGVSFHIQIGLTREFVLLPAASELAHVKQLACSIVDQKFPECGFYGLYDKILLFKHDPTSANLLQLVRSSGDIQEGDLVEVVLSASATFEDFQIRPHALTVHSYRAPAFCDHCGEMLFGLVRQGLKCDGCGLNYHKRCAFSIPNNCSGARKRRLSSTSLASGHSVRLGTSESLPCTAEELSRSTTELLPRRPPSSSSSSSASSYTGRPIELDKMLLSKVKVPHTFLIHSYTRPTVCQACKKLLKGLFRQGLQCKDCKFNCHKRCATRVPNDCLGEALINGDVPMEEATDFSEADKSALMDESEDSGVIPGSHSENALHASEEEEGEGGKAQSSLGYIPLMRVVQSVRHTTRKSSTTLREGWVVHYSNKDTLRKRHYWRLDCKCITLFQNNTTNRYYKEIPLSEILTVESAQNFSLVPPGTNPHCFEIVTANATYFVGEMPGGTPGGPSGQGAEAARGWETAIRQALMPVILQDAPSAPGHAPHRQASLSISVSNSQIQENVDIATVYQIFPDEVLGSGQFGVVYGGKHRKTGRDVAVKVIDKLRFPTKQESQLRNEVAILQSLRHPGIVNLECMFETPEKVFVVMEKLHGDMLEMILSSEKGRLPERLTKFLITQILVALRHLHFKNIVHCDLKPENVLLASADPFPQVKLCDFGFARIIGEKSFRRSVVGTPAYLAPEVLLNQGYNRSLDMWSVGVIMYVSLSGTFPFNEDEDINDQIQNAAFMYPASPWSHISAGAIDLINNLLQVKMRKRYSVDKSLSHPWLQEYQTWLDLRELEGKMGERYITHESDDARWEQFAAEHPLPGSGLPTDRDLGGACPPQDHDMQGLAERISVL

[6] = target: T3, Serine/threonine-protein kinase Chk1 (Homo sapiens) (UniProt O14757); test: Inhibition of CHK1 at 30 uM by microfluidic mobility shift assay; method in brief: as §1
T3 sequence (whole entry): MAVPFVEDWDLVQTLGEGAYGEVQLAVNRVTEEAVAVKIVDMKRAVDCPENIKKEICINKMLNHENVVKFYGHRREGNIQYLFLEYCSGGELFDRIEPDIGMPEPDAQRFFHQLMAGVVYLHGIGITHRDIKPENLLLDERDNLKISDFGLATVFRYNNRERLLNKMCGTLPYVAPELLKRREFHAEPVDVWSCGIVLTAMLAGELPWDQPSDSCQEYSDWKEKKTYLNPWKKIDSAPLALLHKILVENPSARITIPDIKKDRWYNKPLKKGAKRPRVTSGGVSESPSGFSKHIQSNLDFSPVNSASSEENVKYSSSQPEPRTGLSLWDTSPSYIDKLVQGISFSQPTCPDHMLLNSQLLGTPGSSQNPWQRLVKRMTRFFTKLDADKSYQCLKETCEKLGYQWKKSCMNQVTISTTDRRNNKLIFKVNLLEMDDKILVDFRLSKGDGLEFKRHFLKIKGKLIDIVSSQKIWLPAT

[7] = target: Tyrosine-protein kinase ABL1 (Homo sapiens, UniProt P00519); test: Inhibition of ABL at 30 uM by microfluidic mobility shift assay; method in brief: as §1
[8] = target: Tyrosine-protein kinase Fyn (Homo sapiens, UniProt P06241); test: Inhibition of FYN at 30 uM by microfluidic mobility shift assay; method in brief: as §1
[9] = target: Tyrosine-protein kinase Lyn (Homo sapiens, UniProt P07948); test: Inhibition of LYN at 30 uM by microfluidic mobility shift assay; method in brief: as §1
[10] = target: Tyrosine-protein kinase Lck (Homo sapiens, UniProt P06239); test: Inhibition of LCK at 30 uM by microfluidic mobility shift assay; method in brief: as §1
[11] = target: Proto-oncogene tyrosine-protein kinase Src (Homo sapiens, UniProt P12931); test: Inhibition of SRC at 30 uM by microfluidic mobility shift assay; method in brief: as §1
[12] = target: Mitogen-activated protein kinase 1 (Homo sapiens) (UniProt P28482); test: Inhibition of ERK2 at 30 uM by microfluidic mobility shift assay; method in brief: as §1
[13] = Inhibition of PKA at 30 uM by microfluidic mobility shift assay; method in brief: as §1
[14] = target: RAC-beta serine/threonine-protein kinase (Homo sapiens) (UniProt P31751); test: Inhibition of AKT2 at 30 uM by microfluidic mobility shift assay; method in brief: as §1
[15] = target: Mitogen-activated protein kinase 14 (Homo sapiens, UniProt Q16539); test: Inhibition of p38alpha at 30 uM by microfluidic mobility shift assay; method in brief: as §1
[16] = target: RAC-alpha serine/threonine-protein kinase (Homo sapiens) (UniProt P31749); test: Inhibition of AKT1 at 30 uM by microfluidic mobility shift assay; method in brief: as §1
[17] = target: Ribosomal protein S6 kinase alpha-5 (Homo sapiens) (UniProt O75582); test: Inhibition of MSK1 at 30 uM by microfluidic mobility shift assay; method in brief: as §1
Ribosomal protein S6 kinase alpha-5 (Homo sapiens), sequence (O75582 whole entry, looked up): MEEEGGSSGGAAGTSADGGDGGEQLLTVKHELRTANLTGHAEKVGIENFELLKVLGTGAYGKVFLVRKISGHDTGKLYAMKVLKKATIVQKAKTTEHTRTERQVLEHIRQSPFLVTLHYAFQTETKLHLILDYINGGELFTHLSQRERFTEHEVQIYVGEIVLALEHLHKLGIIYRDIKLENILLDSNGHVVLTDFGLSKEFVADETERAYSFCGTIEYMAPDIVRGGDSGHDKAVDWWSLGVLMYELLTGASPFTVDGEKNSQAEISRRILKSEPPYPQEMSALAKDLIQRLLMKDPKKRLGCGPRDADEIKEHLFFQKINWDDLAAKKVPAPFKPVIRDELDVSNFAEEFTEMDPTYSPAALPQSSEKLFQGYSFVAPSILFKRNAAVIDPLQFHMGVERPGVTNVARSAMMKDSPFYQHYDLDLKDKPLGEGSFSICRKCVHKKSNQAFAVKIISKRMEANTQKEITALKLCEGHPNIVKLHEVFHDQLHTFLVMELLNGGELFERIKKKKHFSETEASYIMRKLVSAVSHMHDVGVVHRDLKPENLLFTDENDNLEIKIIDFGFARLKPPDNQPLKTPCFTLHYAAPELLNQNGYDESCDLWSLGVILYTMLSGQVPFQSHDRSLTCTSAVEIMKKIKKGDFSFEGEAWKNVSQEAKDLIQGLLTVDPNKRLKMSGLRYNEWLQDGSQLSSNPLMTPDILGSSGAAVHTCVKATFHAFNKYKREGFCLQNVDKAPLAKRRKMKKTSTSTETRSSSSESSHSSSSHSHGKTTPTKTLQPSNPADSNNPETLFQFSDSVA

Proto-oncogene tyrosine-protein kinase Src, sequence (P12931 2-536 limits assumed): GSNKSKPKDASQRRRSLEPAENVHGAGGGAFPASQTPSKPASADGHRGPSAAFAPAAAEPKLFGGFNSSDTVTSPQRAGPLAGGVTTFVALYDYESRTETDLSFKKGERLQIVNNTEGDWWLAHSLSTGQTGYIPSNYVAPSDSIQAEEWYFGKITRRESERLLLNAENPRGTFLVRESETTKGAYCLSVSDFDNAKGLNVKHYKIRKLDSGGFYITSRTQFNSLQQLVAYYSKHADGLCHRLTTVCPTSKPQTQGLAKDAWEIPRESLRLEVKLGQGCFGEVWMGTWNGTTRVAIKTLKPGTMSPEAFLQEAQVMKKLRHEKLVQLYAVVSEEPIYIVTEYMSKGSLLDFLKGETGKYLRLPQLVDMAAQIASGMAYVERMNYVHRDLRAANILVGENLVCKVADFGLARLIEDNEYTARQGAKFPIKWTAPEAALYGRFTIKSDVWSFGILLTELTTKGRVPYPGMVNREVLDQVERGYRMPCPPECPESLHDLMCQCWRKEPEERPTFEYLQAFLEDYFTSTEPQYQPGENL
Mitogen-activated protein kinase 1 (Homo sapiens), sequence (P28482 whole entry): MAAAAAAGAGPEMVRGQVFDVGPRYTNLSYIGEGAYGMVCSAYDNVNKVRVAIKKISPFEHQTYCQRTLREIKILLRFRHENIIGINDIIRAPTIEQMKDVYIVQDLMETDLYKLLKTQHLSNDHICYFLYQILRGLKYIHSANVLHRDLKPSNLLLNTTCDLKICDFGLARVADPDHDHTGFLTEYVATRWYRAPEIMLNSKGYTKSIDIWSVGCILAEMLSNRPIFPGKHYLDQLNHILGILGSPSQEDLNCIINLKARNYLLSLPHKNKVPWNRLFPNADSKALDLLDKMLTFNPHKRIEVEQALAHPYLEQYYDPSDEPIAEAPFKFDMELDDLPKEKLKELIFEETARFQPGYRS
Mitogen-activated protein kinase 3 (Homo sapiens), sequence (P27361 whole entry): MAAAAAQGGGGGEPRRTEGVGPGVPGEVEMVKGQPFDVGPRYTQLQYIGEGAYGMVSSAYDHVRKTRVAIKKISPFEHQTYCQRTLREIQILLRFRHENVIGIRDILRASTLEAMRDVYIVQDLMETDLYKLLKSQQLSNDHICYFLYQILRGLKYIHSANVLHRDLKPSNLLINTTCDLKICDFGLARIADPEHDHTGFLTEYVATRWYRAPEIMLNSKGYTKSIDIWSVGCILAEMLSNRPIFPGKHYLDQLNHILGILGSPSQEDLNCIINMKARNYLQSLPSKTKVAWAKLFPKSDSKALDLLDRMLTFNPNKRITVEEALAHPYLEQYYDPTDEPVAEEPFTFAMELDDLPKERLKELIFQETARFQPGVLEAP
Tyrosine-protein kinase Lyn, sequence (P07948 2-512 limits assumed): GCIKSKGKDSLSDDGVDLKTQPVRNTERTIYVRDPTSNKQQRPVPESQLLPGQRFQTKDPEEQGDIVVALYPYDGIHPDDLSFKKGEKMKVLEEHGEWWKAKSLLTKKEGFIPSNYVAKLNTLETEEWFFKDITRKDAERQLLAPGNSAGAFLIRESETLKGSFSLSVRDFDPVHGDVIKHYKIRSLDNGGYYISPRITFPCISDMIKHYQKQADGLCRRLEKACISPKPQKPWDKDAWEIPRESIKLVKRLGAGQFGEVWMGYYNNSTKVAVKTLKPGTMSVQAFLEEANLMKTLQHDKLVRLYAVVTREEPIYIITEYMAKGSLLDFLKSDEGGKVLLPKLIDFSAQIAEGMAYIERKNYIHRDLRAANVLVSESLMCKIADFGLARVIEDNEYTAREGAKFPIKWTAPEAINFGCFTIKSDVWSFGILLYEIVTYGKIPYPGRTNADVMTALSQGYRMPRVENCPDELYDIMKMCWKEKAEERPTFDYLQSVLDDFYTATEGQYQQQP
Ribosomal protein S6 kinase alpha-1 (Homo sapiens), sequence (Q15418 whole entry): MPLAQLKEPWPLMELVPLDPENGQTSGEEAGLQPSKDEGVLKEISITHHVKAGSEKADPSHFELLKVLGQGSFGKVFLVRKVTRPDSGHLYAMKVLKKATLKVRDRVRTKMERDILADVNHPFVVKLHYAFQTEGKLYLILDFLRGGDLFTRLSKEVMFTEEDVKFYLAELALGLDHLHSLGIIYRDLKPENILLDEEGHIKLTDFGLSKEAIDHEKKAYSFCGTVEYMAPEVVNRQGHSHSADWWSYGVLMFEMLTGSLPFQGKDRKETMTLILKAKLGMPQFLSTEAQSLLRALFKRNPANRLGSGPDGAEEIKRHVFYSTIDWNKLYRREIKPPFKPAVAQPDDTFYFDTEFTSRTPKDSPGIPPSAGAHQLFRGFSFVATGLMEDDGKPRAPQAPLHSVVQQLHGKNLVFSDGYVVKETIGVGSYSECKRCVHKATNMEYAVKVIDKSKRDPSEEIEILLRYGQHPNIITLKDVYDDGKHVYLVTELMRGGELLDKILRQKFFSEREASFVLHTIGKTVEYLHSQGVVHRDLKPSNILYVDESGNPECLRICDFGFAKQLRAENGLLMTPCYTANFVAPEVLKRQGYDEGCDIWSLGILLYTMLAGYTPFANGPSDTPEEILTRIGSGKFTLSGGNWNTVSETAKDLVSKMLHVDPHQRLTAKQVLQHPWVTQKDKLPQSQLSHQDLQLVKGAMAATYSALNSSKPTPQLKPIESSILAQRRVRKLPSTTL
Tyrosine-protein kinase Fyn, sequence (P06241 2-537 limits assumed): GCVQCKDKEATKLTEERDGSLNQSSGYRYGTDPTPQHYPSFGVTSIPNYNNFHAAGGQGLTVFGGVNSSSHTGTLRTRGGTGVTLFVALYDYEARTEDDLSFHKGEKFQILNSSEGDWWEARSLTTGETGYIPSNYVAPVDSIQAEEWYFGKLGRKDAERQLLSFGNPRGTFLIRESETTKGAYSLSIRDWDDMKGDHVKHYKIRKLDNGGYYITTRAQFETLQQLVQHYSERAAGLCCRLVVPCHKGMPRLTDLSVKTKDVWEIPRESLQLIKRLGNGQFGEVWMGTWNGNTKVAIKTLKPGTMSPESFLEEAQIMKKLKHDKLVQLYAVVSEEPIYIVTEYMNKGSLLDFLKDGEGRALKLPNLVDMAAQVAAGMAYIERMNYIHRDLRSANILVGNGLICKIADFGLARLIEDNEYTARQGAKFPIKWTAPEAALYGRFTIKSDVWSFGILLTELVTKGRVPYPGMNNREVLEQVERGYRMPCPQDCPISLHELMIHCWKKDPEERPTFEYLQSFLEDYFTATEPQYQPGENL
RAC-alpha serine/threonine-protein kinase (Homo sapiens), sequence (P31749 whole entry): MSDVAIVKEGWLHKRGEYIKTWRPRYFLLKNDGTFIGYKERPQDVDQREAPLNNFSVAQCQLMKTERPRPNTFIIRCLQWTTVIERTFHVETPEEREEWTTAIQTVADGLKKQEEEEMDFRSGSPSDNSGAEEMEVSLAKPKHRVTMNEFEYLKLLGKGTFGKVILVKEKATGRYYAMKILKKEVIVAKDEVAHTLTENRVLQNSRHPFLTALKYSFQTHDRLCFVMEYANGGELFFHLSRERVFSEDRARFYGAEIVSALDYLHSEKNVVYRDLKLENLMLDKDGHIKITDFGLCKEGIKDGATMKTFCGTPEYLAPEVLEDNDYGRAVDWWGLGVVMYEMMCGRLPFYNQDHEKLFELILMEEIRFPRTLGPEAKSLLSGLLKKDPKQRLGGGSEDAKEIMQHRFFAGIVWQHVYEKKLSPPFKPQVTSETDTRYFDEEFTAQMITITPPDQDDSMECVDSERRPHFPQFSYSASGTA
Tyrosine-protein kinase Lck, sequence (P06239 2-509 limits assumed): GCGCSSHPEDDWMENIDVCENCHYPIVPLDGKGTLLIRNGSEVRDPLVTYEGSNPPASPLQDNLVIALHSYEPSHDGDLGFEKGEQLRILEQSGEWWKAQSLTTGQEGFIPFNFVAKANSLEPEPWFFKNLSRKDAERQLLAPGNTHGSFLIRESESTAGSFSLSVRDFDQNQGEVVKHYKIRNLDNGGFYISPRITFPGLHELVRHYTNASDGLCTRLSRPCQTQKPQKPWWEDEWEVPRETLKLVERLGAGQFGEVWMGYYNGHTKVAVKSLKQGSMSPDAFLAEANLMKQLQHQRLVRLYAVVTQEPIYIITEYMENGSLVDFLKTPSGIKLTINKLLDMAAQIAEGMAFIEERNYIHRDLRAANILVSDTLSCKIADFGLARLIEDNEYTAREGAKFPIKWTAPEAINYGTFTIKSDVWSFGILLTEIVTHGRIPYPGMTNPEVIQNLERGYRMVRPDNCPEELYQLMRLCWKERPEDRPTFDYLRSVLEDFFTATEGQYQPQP

inhibition [1]	inhibition [2]	inhibition [3]	inhibition [4]	inhibition [5]	inhibition [6]	inhibition [7]	inhibition [8]	inhibition [9]	inhibition [10]	inhibition [11]	inhibition [12]	inhibition [13]	inhibition [14]	inhibition [15]	inhibition [16]	inhibition [17]	Compound
2%	-3%	1%	3%	1%	7%	-7%	0%	4%	9%	3%	0%	-3%	-1%	2%	8%	0%	COCCNc1nc(-c2ccccc2)cc2c1c(N)nn2C
59%	7%	7%	13%	28%	14%	55%	50%	56%	54%	59%	12%	82%	11%	0%	21%	62%	COc1ccc(-c2cc3[nH]nc(N)c3c(=O)[nH]2)cc1
